In ChEMBL document CHEMBL3259739, “Synthesis and structure-activity relationship of trisubstituted thiazoles as Cdc7 kinase inhibitors” (Eur J Med Chem, 2014):

Each compound was assayed against T1, Mitogen-activated protein kinase kinase kinase 7 (Homo sapiens) (UniProt O43318) (assay: Inhibition of TAK1 (unknown origin) at 1 uM relative to control). Settings: values are per cent of control.
T1 sequence (whole entry): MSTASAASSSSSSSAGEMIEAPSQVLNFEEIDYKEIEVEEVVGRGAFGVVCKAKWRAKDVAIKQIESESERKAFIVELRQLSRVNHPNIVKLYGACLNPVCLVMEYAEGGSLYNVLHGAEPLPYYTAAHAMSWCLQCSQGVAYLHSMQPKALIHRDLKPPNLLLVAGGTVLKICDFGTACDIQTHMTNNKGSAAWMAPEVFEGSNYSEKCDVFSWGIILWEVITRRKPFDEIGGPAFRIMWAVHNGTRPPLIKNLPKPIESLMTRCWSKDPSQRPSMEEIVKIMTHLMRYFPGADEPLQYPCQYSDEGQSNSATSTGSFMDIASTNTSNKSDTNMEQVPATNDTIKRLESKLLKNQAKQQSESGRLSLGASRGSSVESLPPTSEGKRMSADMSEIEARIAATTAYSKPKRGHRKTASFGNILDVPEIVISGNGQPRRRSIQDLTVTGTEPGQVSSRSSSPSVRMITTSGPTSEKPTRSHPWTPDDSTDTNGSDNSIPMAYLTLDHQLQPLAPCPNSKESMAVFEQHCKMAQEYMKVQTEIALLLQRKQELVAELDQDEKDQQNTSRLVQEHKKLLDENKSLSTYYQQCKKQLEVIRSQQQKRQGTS
Summary of the method: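 KinomeSCAN competitive binding panel of 100 kinases; compounds tested at 1 µM in duplicate; read-out is percent […] control.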

SMILES	residual binding, % of control [%]
COc1ccc(-c2nc(-c3ccnc(N)n3)sc2C(N)=O)c(Cl)c1	49
CCOC(=O)c1sc(-c2ccncc2)nc1O	65
NC(=O)c1sc(-c2ccnc(N)n2)nc1-c1ccc(Cl)cc1Cl	34

What follows are compounds tested against T2, Cyclin-G-associated kinase (Homo sapiens) (UniProt O14976) (assay: Inhibition of GAK (unknown origin) at 1 uM relative to control; values are per cent of control). Settings: not given.
T2 sequence (whole entry): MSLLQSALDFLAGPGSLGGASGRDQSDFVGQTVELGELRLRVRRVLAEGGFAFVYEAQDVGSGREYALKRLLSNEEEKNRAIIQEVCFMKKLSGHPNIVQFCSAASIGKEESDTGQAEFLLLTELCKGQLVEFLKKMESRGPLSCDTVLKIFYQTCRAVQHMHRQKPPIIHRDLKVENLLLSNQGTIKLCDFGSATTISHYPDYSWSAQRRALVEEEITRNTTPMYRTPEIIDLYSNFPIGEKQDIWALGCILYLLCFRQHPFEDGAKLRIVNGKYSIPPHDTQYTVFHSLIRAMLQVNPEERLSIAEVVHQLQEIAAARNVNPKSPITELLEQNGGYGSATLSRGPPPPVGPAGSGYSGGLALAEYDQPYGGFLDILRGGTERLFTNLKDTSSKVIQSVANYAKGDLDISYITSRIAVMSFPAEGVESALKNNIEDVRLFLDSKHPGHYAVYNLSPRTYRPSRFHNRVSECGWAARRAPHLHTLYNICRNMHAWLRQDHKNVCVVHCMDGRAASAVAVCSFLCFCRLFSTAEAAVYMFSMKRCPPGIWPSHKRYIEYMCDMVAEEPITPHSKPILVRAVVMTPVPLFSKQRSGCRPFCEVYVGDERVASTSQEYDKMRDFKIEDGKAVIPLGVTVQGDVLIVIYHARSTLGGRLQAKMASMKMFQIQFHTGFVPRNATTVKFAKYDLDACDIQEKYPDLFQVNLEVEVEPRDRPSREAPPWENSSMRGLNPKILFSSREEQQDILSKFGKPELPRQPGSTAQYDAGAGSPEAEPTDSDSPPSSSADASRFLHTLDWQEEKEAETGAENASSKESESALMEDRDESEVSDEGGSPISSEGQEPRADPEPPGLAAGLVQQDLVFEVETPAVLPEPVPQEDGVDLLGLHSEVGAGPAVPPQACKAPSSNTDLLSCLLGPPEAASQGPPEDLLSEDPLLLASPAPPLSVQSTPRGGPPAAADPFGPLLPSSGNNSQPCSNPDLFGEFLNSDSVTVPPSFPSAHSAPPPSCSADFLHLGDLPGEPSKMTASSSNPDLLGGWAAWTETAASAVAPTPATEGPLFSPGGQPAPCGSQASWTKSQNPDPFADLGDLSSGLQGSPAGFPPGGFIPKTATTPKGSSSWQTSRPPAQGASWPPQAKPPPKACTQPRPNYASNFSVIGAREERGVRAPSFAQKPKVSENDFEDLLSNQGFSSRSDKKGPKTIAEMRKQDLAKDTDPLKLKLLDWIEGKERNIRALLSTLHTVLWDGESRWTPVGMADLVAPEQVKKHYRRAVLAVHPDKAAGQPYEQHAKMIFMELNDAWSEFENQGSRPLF

SMILES	residual activity [%]
COc1ccc(-c2nc(-c3ccnc(N)n3)sc2C(N)=O)c(Cl)c1	88
CCOC(=O)c1sc(-c2ccncc2)nc1O	97
NC(=O)c1sc(-c2ccnc(N)n2)nc1-c1ccc(Cl)cc1Cl	90

The compounds below were run against Serine/threonine-protein kinase Nek6 (Homo sapiens) (UniProt Q9HC98) (assay: Inhibition of NEK6 (unknown origin) at 1 uM relative to control; values are per cent of control). Settings: not given.
Sequence of Serine/threonine-protein kinase Nek6 (Homo sapiens) (Q9HC98 whole entry): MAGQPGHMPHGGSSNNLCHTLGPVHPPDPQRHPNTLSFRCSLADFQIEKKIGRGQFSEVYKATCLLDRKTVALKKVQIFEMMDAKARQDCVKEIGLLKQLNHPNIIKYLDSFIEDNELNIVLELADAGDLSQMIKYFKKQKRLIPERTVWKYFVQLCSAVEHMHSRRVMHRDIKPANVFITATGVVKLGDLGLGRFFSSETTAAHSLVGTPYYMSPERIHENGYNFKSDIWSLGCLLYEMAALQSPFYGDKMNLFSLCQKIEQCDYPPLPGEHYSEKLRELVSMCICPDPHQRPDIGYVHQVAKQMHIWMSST

SMILES	residual activity [%]
COc1ccc(-c2nc(-c3ccnc(N)n3)sc2C(N)=O)c(Cl)c1	85
CCOC(=O)c1sc(-c2ccncc2)nc1O	65
NC(=O)c1sc(-c2ccnc(N)n2)nc1-c1ccc(Cl)cc1Cl	81

The compounds below were run against T3, Calcium/calmodulin-dependent protein kinase type IV (Homo sapiens) (UniProt Q16566) (assay: Inhibition of CAMK4 (unknown origin) at 1 uM relative to control; values are per cent of control). Settings: not given.
T3 sequence (whole entry): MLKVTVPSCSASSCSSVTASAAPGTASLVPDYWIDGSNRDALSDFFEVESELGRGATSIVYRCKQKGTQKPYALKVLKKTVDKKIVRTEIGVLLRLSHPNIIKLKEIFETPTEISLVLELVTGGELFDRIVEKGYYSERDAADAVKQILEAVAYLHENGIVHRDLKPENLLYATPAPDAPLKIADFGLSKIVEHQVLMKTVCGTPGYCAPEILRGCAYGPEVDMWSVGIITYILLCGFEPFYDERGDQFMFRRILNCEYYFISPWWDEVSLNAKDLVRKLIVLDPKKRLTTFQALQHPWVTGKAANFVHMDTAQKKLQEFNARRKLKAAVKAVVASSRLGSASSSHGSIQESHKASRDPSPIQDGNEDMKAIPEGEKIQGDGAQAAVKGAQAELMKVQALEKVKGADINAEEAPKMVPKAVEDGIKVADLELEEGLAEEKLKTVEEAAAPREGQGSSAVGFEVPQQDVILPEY

SMILES	residual activity [%]
COc1ccc(-c2nc(-c3ccnc(N)n3)sc2C(N)=O)c(Cl)c1	100
CCOC(=O)c1sc(-c2ccncc2)nc1O	76
NC(=O)c1sc(-c2ccnc(N)n2)nc1-c1ccc(Cl)cc1Cl	100

These compounds were tested against Ephrin type-A receptor 2 (Homo sapiens) (UniProt P29317) (assay: Inhibition of EPHA2 (unknown origin) at 1 uM relative to control; values are per cent of control). Settings: not given.
Sequence of Ephrin type-A receptor 2 (Homo sapiens) (P29317 whole entry): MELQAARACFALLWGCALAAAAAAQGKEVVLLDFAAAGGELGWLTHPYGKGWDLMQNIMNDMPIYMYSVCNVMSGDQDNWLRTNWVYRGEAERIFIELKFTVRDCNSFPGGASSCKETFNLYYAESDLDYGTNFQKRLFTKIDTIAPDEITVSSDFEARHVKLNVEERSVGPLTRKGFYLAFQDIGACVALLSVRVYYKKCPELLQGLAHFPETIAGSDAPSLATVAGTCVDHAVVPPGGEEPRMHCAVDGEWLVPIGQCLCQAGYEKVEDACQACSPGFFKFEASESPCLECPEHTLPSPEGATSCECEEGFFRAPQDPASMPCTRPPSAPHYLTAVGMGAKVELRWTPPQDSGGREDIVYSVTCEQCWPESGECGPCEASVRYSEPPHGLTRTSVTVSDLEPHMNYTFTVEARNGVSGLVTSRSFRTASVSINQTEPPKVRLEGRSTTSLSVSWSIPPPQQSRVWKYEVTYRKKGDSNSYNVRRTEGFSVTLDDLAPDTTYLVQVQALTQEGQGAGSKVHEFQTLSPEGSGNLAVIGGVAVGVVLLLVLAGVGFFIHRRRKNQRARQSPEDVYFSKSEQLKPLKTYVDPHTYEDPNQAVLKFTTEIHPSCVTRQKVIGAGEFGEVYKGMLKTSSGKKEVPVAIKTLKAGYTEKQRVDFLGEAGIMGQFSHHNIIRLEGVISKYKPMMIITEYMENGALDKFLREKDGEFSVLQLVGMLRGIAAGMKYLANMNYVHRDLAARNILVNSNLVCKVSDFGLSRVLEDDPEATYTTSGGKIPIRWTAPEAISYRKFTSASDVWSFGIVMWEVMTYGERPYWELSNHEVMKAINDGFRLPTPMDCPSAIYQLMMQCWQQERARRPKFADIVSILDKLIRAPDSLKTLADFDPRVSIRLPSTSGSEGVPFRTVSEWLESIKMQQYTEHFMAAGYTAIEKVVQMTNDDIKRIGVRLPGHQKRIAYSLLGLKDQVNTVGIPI

SMILES	residual activity [%]
COc1ccc(-c2nc(-c3ccnc(N)n3)sc2C(N)=O)c(Cl)c1	80
CCOC(=O)c1sc(-c2ccncc2)nc1O	78
NC(=O)c1sc(-c2ccnc(N)n2)nc1-c1ccc(Cl)cc1Cl	88

These compounds were tested against Fibroblast growth factor receptor 1 (Homo sapiens) (UniProt P11362) (assay: Inhibition of FGFR1 (unknown origin) at 1 uM relative to control; values are per cent of control). Settings: not given.
Sequence of Fibroblast growth factor receptor 1 (Homo sapiens) (P11362 22-822 limits assumed): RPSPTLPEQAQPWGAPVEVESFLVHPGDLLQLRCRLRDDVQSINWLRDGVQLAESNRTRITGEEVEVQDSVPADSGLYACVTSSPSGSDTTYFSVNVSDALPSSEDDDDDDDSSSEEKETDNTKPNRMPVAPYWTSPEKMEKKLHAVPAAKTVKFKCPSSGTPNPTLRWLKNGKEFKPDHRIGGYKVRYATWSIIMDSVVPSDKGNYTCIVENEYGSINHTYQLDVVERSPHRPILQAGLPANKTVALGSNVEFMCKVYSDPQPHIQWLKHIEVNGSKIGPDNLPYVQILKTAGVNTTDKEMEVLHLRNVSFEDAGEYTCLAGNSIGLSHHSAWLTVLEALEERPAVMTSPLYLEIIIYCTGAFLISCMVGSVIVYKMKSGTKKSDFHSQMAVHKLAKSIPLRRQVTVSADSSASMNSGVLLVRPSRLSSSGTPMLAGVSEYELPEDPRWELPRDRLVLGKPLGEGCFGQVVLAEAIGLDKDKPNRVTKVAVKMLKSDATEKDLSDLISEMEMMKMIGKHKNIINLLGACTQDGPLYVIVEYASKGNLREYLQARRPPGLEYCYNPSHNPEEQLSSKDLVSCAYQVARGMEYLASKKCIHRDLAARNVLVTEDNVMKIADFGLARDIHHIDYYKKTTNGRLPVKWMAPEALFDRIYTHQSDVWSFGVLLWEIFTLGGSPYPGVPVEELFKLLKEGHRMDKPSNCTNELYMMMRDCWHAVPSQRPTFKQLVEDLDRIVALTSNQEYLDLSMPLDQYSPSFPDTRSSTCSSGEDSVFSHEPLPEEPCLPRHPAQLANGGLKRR

SMILES	residual activity [%]
COc1ccc(-c2nc(-c3ccnc(N)n3)sc2C(N)=O)c(Cl)c1	100
CCOC(=O)c1sc(-c2ccncc2)nc1O	89
NC(=O)c1sc(-c2ccnc(N)n2)nc1-c1ccc(Cl)cc1Cl	87
